Source: ChEMBL document CHEMBL3351713, “The identification of perillyl alcohol glycosides with improved antiproliferative activity” (J Med Chem, 2014)
Calls of active or inactive are those of the source. The calls are words filed in the database; no cut-off is given here.

What was measured:
[1] = target: Eukaryotic translation initiation factor 4E-binding protein 1 (Homo sapiens) (UniProt Q13541); assay: Induction of 4E-BP1 phosphorylation at Ser65 in human A549 cells at 250 uM after 6 hrs by Western blotting analysis; format: cell-based
How it was run: (§1)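 A549 cells were exposed to 250 and 500 µM for 6 h, harvested and lysed. Equal total protein was loaded for SDS-PAGE and immunoblot. Probes were p-4E-BP1 (T37/46, S65, T70), p-S6 (S235/236), eIF4E and cleaved PARP, detected by chemiluminescence.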

[2] = Cytotoxicity against human PC3 cells at 250 uM after 48 hrs by alamar blue assay; format: functional; settings: PC-3, 48 h
How it was run: (§2)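 Single 250 µM concentration. Cells seeded at 3 × 10^3/well in F-12K with 10% FBS and 2 mM L-glutamine, then adhered overnight. Exposure was 48 h at 37 °C, 5% CO2, alongside 0.5% DMSO vehicle and 1.5 mM H2O2 controls. Viability was measured by resazurin reduction (0.25 mg/mL stock, 3 h) with fluorescence read at […], em 590 nm.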

[3] = target: Eukaryotic translation initiation factor 4E-binding protein 1 (Homo sapiens) (UniProt Q13541); assay: Induction of 4E-BP1 phosphorylation at Thr37/46 in human A549 cells at 500 uM after 6 hrs by Western blotting analysis; format: cell-based; how it was run: as §1
[4] = target: Small ribosomal subunit protein eS6 (Homo sapiens) (UniProt P62753); assay: Inhibition of S6 ribosomal protein phosphorylation in human A549 cells at 250 to 500 uM after 6 hrs by Western blotting analysis; format: cell-based; how it was run: as §1
[5] = target: Eukaryotic translation initiation factor 4E-binding protein 1 (Homo sapiens) (UniProt Q13541); assay: Induction of 4E-BP1 phosphorylation at Thr70 in human A549 cells at 500 uM after 6 hrs by Western blotting analysis; format: cell-based; how it was run: as §1
[6] = target: Eukaryotic translation initiation factor 4E-binding protein 1 (Homo sapiens) (UniProt Q13541); assay: Induction of 4E-BP1 phosphorylation at Ser65 in human A549 cells at 500 uM after 6 hrs by Western blotting analysis; format: cell-based; how it was run: as §1
[7] = target: Eukaryotic translation initiation factor 4E-binding protein 1 (Homo sapiens) (UniProt Q13541); assay: Induction of 4E-BP1 phosphorylation at Thr70 in human A549 cells at 250 uM after 6 hrs by Western blotting analysis; format: cell-based; how it was run: as §1
[8] = target: Eukaryotic translation initiation factor 4E-binding protein 1 (Homo sapiens) (UniProt Q13541); assay: Induction of 4E-BP1 phosphorylation at Thr37/46 in human A549 cells at 250 uM after 6 hrs by Western blotting analysis; format: cell-based; how it was run: as §1
[9] = Cytotoxicity against human PC3 cells after 48 hrs by alamar blue assay; format: functional, cell-based; settings: PC-3, 48 h
How it was run: (§3)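 Cells seeded at 3 × 10^3/well in F-12K with 10% FBS, 2 mM L-glutamine and penicillin/streptomycin, then left to adhere overnight. Medium was replaced with nine 2- or 3-fold dilutions, with 0.5% DMSO vehicle and 1.5 mM H2O2 controls. Incubation was 48 h at 37 °C, 5% CO2. Resazurin (0.25 mg/mL stock) was added for 3 h and fluorescence read ([…], em 590 nm). IC50 came from a nonlinear dose-response fit; mean ± SD, triplicates, three independent experiments.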

A549 [10] = assay: Increase in PARP cleavage in human A549 cells at 250 to 500 uM after 6 hrs by Western blotting analysis; format: cell-based; how it was run: as §1
A549 [11] = assay: Cytotoxicity against human A549 cells at 250 uM after 48 hrs by alamar blue assay; format: functional; settings: A549, 48 h; how it was run: as §2
A549 [12] = assay: Cytotoxicity against human A549 cells after 48 hrs by alamar blue assay; format: functional, cell-based; settings: A549, 48 h; how it was run: as §3

Eukaryotic translation initiation factor 4E-binding protein 1 (Homo sapiens), sequence (Q13541 whole entry): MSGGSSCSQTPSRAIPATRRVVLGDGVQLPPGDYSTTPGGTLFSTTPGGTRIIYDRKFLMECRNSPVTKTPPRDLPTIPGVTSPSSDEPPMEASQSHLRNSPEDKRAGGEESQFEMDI

Row | Structure (SMILES) | Activity [1] | inhibition at 250 µM [2] [%] | Activity [3] | inhibition [4] | Activity [5] | Activity [6] | Activity [7] | Activity [8] | IC50 [9] [µM] | Activity (A549 [10]) | inhibition at 250 µM (A549 [11]) [%] | IC50 (A549 [12]) [µM]
1 | C=C(C)[C@@H]1CC=C(CN(OC)C2O[C@H](CN=[N+]=[N-])[C@@H](N=[N+]=[N-])[C@H](O)[C@H]2O)CC1 (stereo not given in full) | Active | > 40 | Active | Active | Active | Active | Active | Active | 57 | Active | > 40 | 44
2 | C=C(C)[C@@H]1CC=C(CN(OC)C2OC[C@@H](O)[C@H](O)[C@H]2O)CC1 (stereo not given in full) | – | > 40 | – | – | – | – | – | – | 152 | – | > 40 | 202
3 | C=C(C)[C@@H]1CC=C(CN(OC)C2O[C@H](CNC(=O)CCCCCCCCC)[C@@H](O)[C@H](O)[C@H]2O)CC1 (stereo not given in full) | – | > 40 | – | – | – | – | – | – | 30 | – | > 40 | 14
4 | C=C(C)[C@@H]1CC=C(CN(OC)C2O[C@H](CO)[C@@H](N=[N+]=[N-])[C@H](O)[C@H]2O)CC1 (stereo not given in full) | – | > 40 | – | – | – | – | – | – | 22 | – | > 40 | 4
5 | C=C(C)[C@@H]1CC=C(CN(OC)C2OC[C@@H](N=[N+]=[N-])[C@H](O)[C@H]2O)CC1 (stereo not given in full) | – | > 40 | – | – | – | – | – | – | 170 | – | > 40 | 76
6 | C=C(C)[C@@H]1CC=C(CN(OC)C2O[C@H](CO)[C@@H](O)[C@H](NC(=O)CCCCCCCCC)[C@H]2O)CC1 (stereo not given in full) | Active | > 40 | Active | Active | Active | Active | Active | Active | 19 | Active | > 40 | 14
7 | C=C(C)[C@@H]1CC=C(CN(OC)C2O[C@H](CO)[C@@H](O)[C@H](O)[C@H]2N=[N+]=[N-])CC1 (stereo not given in full) | – | > 40 | – | – | – | – | – | – | 176 | – | > 40 | 221
8 | C=C(C)[C@@H]1CC=C(/C=N/OC)CC1 | – | > 40 | – | – | – | – | – | – | – | – | > 40 | –
9 | C=CCOC(=O)NC[C@H]1OC(N(CC2=CC[C@@H](C(=C)C)CC2)OC)[C@H](O)[C@@H](O)[C@@H]1O (stereo not given in full) | – | > 40 | – | – | – | – | – | – | 232 | – | > 40 | 140
10 | C=C(C)[C@@H]1CC=C(CO)CC1 [PERILLYL ALCOHOL] | inactive | – | inactive | inactive | inactive | inactive | inactive | inactive | 380 | – | – | 350
11 | C=C(C)[C@@H]1CC=C(CN(OC)C2O[C@@H](CO)[C@H](N=[N+]=[N-])[C@@H](O)[C@@H]2O)CC1 (stereo not given in full) | – | > 40 | – | – | – | – | – | – | 263 | – | > 40 | 451
12 | C=C(C)[C@@H]1CC=C(CN(OC)[C@@H]2O[C@H](CO)[C@@H](O)[C@H](O)[C@H]2NC(=O)N(C)N=O)CC1 | – | > 40 | – | – | – | – | – | – | 232 | – | > 40 | 185
13 | C=C(C)[C@@H]1CC=C(CN(OC)C2O[C@H](CN=[N+]=[N-])[C@@H](O)[C@H](O)[C@H]2O)CC1 (stereo not given in full) | – | > 40 | – | – | – | – | – | – | 182 | – | > 40 | 163
14 | C=CCOC(=O)N[C@H]1C(N(CC2=CC[C@@H](C(=C)C)CC2)OC)O[C@H](CO)[C@@H](O)[C@@H]1O (stereo not given in full) | – | > 40 | – | – | – | – | – | – | 826 | – | > 40 | 114
